Blank lines part the entries; values can stand above or below the compound they belong to.
Columns and labels:
[1] = molecular target: USP9x (Homo sapiens, UniProt Q93008); assay: Time-dependent inhibition of recombinant USP9x; assay type: biochemical; settings: read-out: kon of commercially available DUB inhibitors (range)
[2] = tested on: MCF7 breast cancer cells; assay: Effects on MCF7 cells; assay type: cell-based; settings: for cytotoxicity of C17 hydrolysis products: viability of MCF7 cells
[3] = tested on: DUBs (decomposition of high molecular weight ubiquitinated proteins, HMW-Ub) in HEK 293T cell lysates; assay type: biochemical; settings: for stabilization of the HMW-Ub pool (in words): HEK 293T HA-Ub lysates, 37 °C; for DUB inhibitory activity, SAR statement in words: ring B amine modification; for increase of inhibitory potency (factor): relative to C4
[4] = tested on: endogenous K48-linked HMW ubiquitin pool in untransfected HEK 293T lysates; assay type: biochemical; settings: read-out: EC50 for stabilization of the endogenous K48-linked HMW ubiquitin pool
[5] = tested on: 26S proteasome (flux through the ubiquitin-proteasome system); assay: G76VUb-GFP assay in HEK 293T cells; assay type: cell-based; settings: HEK 293T cells expressing G76VUb-GFP
[6] = tested on: K562 leukemia cells; assay: Effects on K562 leukemia cells; assay type: cell-based; settings: for accumulation of K48-linked HMW-Ub / Bcr-Abl level: 50 μM, 2 h; for Bcr-Abl level: anti-Abl immunoblot
Summary of the method: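 K562 cells were treated with test compound (50 μM, 2 h) and immunoblotted for K48-linked ubiquitin and for Bcr-Abl (anti-Abl); Bcr-Abl was also tested over a dose range. For the bortezomib series, cells got test compound (50 μM) with or without bortezomib (6 μM) for 4 h. Lysates were sonicated in SDS before PAGE. Cell cycle was read by FACS, scoring G1 and sub-G1 (apoptotic) cells.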

[7] = tested on: N/N=C/NCc1ccc(OC(=O)Oc2ccc3ccccc3c2)cc1; assay: purified protein, by the assay type; settings: other: chymotrypsin; 37.0 °C
[8] = tested on: NCc1ccc(OC(=O)Oc2ccc3ccccc3c2)cc1; assay: purified protein, by the assay type; settings: other: chymotrypsin; 37.0 °C
[9] = molecular target: T1, SENP6 (Homo sapiens, UniProt Q9GZR1); assay: SENP6-catalyzed deSUMOylation of RanGap; assay type: biochemical; settings: 30 min at room temperature with inhibitor
T1 sequence (Q9GZR1 628-1112): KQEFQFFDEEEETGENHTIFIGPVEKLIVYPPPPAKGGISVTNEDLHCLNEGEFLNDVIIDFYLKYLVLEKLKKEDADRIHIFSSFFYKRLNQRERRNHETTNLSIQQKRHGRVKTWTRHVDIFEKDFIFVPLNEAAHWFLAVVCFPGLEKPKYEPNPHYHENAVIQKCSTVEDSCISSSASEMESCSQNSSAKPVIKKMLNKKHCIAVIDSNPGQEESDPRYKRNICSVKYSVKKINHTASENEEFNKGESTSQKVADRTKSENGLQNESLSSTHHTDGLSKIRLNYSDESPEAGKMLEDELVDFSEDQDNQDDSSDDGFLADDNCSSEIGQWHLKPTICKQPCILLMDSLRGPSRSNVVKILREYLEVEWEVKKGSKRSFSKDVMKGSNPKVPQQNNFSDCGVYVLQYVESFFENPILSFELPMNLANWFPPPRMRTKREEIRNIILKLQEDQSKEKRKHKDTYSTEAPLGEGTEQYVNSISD
Summary of the method: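 His6-tagged SENP6 catalytic domain (aa 628-1112, 200 nM) was preincubated with test compound for 30 min at room temperature. SUMOylated His6-RanGap1 catalytic domain (aa 418-588, 3 μM) was then added for 10 min at 37 °C. Reactions were quenched in Laemmli buffer, resolved by SDS-PAGE and blotted with anti-His6 antibody.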

[10] = tested on: trypsin; assay: Trypsin-catalyzed hydrolysis of diarylcarbonates; assay type: biochemical
Summary of the method: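 The diarylcarbonate served as substrate for trypsin. Hydrolysis velocity was measured across substrate concentrations, and Km and kcat were derived from the velocity versus substrate concentration plot.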

[11] = molecular target: DUBs (USP9x, USP19, USP7/8, USP28/15, UCHL5, UCHL3, UCHL1) in HEK 293T cell lysates (Homo sapiens, UniProt Q93009); assay: HA-Ub-VS activity profiling of HEK 293T cell lysates; assay type: biochemical; settings: HEK 293T cell lysate
Chain of DUBs (USP9x, USP19, USP7/8, USP28/15, UCHL5, UCHL3, UCHL1) in HEK 293T cell lysates (Homo sapiens, UniProt Q93009) (Q93009 whole entry): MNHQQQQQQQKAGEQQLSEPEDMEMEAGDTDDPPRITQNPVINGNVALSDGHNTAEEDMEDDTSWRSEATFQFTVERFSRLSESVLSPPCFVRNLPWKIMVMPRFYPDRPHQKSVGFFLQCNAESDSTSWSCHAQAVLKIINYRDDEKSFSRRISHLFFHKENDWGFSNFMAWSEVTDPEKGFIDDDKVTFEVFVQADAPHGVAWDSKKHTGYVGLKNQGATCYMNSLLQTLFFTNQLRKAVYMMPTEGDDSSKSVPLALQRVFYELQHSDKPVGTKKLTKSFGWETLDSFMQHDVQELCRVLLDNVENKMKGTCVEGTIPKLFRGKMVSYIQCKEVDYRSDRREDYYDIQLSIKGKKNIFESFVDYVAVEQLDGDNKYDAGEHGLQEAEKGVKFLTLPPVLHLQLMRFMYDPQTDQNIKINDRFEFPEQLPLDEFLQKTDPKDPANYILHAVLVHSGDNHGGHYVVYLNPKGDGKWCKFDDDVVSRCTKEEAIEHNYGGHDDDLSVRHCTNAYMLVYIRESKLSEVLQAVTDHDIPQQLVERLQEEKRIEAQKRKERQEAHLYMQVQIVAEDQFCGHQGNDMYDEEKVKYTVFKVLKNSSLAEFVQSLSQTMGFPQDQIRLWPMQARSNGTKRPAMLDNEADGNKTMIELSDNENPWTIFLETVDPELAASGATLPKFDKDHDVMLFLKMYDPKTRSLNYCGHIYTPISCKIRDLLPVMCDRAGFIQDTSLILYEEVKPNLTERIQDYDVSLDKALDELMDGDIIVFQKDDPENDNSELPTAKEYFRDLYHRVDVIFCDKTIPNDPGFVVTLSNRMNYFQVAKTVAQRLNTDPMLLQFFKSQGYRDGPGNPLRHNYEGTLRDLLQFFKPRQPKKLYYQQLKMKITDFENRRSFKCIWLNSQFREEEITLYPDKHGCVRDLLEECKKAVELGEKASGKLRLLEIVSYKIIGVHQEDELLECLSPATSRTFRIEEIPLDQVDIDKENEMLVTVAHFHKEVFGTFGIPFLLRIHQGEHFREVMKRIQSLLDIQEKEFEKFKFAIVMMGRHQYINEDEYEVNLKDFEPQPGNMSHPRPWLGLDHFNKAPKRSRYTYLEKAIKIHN
Summary of the method: (§1)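 HEK 293T lysate (1.5 mg/ml) was treated with test compound (25 μM) or DMSO, then HA-Ub-VS (1.5 μM) was added, or both were added together. Timed aliquots were anti-HA blotted. For the dilution test, lysate (15 mg/ml) was preincubated with compound (250 μM) for 30 min, diluted tenfold, then given HA-Ub-VS (1.5 μM). USP7 was read by anti-USP7 blot as the probe-shifted band.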

[12] = tested on: DUBs (USP9x, USP19, USP7/8, USP28/15, UCHL5, UCHL3, UCHL1) in HEK 293T cell lysates; assay: as above; assay type: biochemical
Summary of the method: as §1

Chain of USP9x (Q93008 whole entry, species assumed): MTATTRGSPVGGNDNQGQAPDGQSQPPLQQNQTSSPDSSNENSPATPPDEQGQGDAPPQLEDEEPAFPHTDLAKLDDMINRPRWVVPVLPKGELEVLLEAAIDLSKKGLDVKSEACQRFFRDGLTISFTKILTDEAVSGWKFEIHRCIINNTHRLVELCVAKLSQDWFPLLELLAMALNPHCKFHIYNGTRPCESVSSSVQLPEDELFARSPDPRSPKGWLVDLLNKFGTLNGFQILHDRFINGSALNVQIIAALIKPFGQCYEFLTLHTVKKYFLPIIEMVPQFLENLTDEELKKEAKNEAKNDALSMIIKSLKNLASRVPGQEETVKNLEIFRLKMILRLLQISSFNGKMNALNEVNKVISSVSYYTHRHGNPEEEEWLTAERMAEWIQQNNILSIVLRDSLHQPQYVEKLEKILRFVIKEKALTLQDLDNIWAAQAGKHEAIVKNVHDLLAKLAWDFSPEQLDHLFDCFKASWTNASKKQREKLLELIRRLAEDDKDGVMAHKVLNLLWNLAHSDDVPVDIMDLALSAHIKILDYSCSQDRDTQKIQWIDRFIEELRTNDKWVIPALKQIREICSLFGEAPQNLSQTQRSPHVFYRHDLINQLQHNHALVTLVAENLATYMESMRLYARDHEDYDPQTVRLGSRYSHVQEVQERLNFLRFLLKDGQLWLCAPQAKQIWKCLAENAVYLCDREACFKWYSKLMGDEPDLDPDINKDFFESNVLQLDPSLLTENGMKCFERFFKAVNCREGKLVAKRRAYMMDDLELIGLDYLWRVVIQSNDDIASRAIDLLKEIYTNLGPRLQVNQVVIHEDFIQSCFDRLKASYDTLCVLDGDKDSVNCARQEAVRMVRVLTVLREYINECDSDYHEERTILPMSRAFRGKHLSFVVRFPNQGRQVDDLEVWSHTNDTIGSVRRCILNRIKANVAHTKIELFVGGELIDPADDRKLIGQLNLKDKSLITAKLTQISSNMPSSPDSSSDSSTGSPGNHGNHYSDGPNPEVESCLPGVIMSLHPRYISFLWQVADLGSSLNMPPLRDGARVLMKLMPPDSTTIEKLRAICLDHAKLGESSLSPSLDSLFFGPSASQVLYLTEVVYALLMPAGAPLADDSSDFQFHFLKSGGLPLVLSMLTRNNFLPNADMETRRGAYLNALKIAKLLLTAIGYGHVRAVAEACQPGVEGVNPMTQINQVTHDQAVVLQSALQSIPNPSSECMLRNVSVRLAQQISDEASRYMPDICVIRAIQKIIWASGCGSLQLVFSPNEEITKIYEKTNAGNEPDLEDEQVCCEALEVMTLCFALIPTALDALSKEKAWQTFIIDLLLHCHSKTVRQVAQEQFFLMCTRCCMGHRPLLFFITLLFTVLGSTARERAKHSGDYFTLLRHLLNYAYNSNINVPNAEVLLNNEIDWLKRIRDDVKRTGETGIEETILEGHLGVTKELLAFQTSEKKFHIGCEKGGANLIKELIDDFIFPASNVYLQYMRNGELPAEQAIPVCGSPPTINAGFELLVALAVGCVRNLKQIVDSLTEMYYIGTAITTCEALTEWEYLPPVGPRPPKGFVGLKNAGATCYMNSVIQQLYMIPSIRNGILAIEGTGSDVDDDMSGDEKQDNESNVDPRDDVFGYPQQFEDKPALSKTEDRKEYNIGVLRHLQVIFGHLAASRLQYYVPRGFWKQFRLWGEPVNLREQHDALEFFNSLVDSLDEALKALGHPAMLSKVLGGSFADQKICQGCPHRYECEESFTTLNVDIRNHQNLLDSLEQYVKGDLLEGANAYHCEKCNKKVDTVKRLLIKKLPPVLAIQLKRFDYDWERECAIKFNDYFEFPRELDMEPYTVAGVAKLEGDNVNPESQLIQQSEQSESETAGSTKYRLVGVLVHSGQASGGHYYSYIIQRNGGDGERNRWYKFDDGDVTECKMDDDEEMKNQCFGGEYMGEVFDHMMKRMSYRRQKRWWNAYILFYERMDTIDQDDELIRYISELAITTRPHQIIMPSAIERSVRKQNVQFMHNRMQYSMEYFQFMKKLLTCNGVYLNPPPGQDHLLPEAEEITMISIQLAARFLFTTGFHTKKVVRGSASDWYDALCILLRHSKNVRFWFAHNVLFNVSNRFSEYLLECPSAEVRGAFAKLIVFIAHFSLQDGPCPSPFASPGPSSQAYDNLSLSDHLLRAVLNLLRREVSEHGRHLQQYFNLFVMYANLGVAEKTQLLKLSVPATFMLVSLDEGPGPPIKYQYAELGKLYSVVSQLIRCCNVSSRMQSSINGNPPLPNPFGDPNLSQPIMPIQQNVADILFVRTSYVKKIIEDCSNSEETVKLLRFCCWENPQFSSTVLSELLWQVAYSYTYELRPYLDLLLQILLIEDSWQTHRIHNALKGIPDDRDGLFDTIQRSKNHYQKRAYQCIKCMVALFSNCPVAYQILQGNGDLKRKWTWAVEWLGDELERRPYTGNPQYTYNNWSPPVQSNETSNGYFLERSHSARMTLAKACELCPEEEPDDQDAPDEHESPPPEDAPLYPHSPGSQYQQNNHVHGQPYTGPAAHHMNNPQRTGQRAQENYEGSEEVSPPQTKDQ

kon [1]: 49 to 140 M⁻¹ s⁻¹
Compound: Cc1ccc(/C=C2\CNC/C(=C\c3ccc(C)cc3)C2=O)cc1 [NSC-632839]

Compound: Oc1ccc2ccccc2c1 [2-naphthol]
cytotoxicity of C17 hydrolysis products [2]: not cytotoxic

Compound: NCc1ccc(NC(=O)Oc2ccccc2)cc1 [C8]
stabilization of the HMW-Ub pool (in words) [3]: did not stabilize

Compound: NCc1ccc(OC(=O)Oc2cccc3ccccc23)cc1 [C18]
EC50 [4]: < 50 µM | GFP fluorescence in G76VUb-GFP assay [5]: failed to increase | accumulation of K48-linked HMW-Ub [6]: caused the accumulation | Bcr-Abl level [6]: decrease

Compound: chymotrypsin (Bos taurus)
Km [7]: 1 µM | kcat [7]: 0.03 s⁻¹ | Km [8]: 1 µM | kcat [8]: 0.03 s⁻¹

Compound: CC(C)(C)CNCc1ccc(OC(=O)Oc2ccc3ccccc3c2)cc1 [C20]
DUB inhibitory activity, SAR statement in words [3]: Inhibitory activity was retained

Compound: CC(C)(C)OC(=O)NCc1ccc(OC(=O)Oc2ccccc2)cc1 [C3]
DUB inhibitory activity, SAR statement in words [3]: activity was lost

inhibition of SENP6-catalyzed deSUMOylation of RanGap [9]: failed to inhibit
Compound: NCc1ccc(OC(=O)Oc2ccc(Cl)cc2)cc1 [C14]
increase of inhibitory potency (factor) [3]: approximately 10 | EC50 [4]: < 50 µM | GFP fluorescence in G76VUb-GFP assay [5]: failed to increase | accumulation of K48-linked HMW-Ub [6]: caused the accumulation | Bcr-Abl level [6]: decrease

Compound: NCc1ccc(OC(=O)Nc2ccccc2)cc1 [C7]
stabilization of the HMW-Ub pool (in words) [3]: did not stabilize

Compound: Cc1cc(C(=O)CN2CCCC2)c(C)n1-c1ccc(F)cc1 [IU1, reference compound]
stabilization of the HMW-Ub pool (in words) [3]: little effect

Compound: O=C1/C(=C/c2ccc([N+](=O)[O-])cc2)CS(=O)(=O)C/C1=C\c1ccc([N+](=O)[O-])cc1 [G5, G5 isopeptidase inhibitor 1, reference compound]
stabilization of the HMW-Ub pool (in words) [3]: stabilized | GFP fluorescence in G76VUb-GFP assay [5]: No significant increase

inhibition of SENP6-catalyzed deSUMOylation of RanGap [9]: failed to inhibit
Compound: N/N=C/NCc1ccc(OC(=O)Oc2ccc3ccccc3c2)cc1 [C22]
DUB inhibitory activity, SAR statement in words [3]: efficacious | kcat as substrate [10]: 0.001 s⁻¹

Compound: O=C(Oc1ccccc1)Oc1ccc(CNCc2ccc(Cl)cc2)cc1 [C5]
DUB inhibitory activity, SAR statement in words [3]: retained DUB inhibitory activity

Compound: CC(C)CNCc1ccc(OC(=O)Oc2ccc3ccccc3c2)cc1 [C21]
DUB inhibitory activity, SAR statement in words [3]: somewhat deleterious

Compound: CC(C)C[C@H](NC(=O)[C@H](Cc1ccccc1)NC(=O)c1cnccn1)B(O)O [bortezomib, reference compound]
stabilization of the HMW-Ub pool (in words) [3]: failed to stabilize | GFP fluorescence in G76VUb-GFP assay [5]: significantly increased

Compound: CC(C)(C)OC(=O)NCc1ccc(OC(=O)Oc2ccc(Cl)cc2)cc1 [C23]
DUB inhibitory activity, SAR statement in words [3]: Inhibitory activity was not recovered

inhibition of USP7 (anti-USP7 immunoblot after HA-UbVS) [11]: inhibition of USP7 was confirmed | accumulation of soluble HMW-Ub ([2]; MCF7 cells, 50 μM, 4 h): caused the accumulation
Compound: NCc1ccc(OC(=O)Oc2ccc3ccccc3c2)cc1 [C17]
EC50 [4]: < 50 µM | kcat as substrate [10]: 0.02 s⁻¹ | HA-Ub-VS labeling of DUB bands ([12]; compound (25 μM) and HA-Ub-VS (1.5 μM) added simultaneously): no inhibition of DUB labeling was observed | HA-Ub-VS labeling of DUB bands ([12]; lysate treated with compound (25 μM) followed by HA-Ub-VS (1.5 μM)): decreasing the labeling of all the bands | HA-Ub-VS labeling of DUB bands ([12]; pre-incubated with compound (250 μM) 30 min, diluted 10-fold before HA-Ub-VS): labeling was reduced | GFP fluorescence in G76VUb-GFP assay [5]: failed to increase | accumulation of K48-linked HMW-Ub [6]: caused the accumulation | Bcr-Abl level [6]: decrease | G1 and apoptotic (sub G1) cells ([6]; 24 h incubation, FACS): dose-dependent increase | Bcr-Abl degradation in the presence of bortezomib ([6]; C17 50 μM, bortezomib 6 μM, 4 h): did not prevent | Mdm2 levels ([2]; MCF7 cells, 4 h): decreased | p21/WAF1 levels ([2]; MCF7 cells, 4 h): robust increase | p53 levels ([2]; MCF7 cells, 4 h): concomitant increase | cell viability ([2]; MCF7 cells, treated every 24 h, 72 h, Alamar Blue): cell viability decreased

Compound: NCc1ccc(O)cc1 [4-aminomethylphenol]
cytotoxicity of C17 hydrolysis products [2]: not cytotoxic

inhibition of SENP6-catalyzed deSUMOylation of RanGap [9]: failed to inhibit
Compound: NCc1ccc(OC(=O)Oc2ccc(Br)cc2)cc1 [C15]
increase of inhibitory potency (factor) [3]: approximately 10 | EC50 [4]: < 50 µM | GFP fluorescence in G76VUb-GFP assay [5]: failed to increase | accumulation of K48-linked HMW-Ub [6]: caused the accumulation | Bcr-Abl level [6]: decrease

Compound: CC(C)(C)OC(=O)NCc1ccc(OC(=O)Oc2ccc3ccccc3c2)cc1 [C19]
DUB inhibitory activity, SAR statement in words [3]: Inhibitory activity was not recovered

From publication PMC6467287 (Bioorganic & medicinal chemistry letters, 2018)
